Results from ChEMBL document CHEMBL1781970, “Synthesis and antiproliferative evaluation of 23-hydroxybetulinic acid derivatives” (Eur J Med Chem, 2011).

Key:
Format in all cases: functional, cell-based
A-375 = test: Antiproliferative activity against human A375 cells after 72 hrs by MTT assay; details: A-375, 72 h
In short: (§1)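 Cells grown in RPMI 1640 with 10% FBS and 1% penicillin-streptomycin at 37 °C, 5% CO2, then seeded overnight in 96-well plates. Test compounds were dissolved in DMSO (doxorubicin control in PBS) and given at various concentrations for 72 h at 37 °C. MTT (5 mg/mL in PBS) was added for 4 h and OD read at 570 nm. IC50 was taken from dose-response curves; mean ± SD, ≥3 independent experiments.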

B16 = test: Antiproliferative activity against mouse B16 cells after 72 hrs by MTT assay; details: B16, 72 h; in short: as §1
MCF7 = test: Antiproliferative activity against human MCF7 cells after 72 hrs by MTT assay; details: MCF7, 72 h; in short: as §1
HepG2 = test: Antiproliferative activity against human HepG2 cells after 72 hrs by MTT assay; details: HepG2, 72 h; in short: as §1
HeLa = test: Antiproliferative activity against human HeLa cells after 72 hrs by MTT assay; in short: as §1

Row | Compound | IC50 (A-375) [µM] | IC50 (B16) [µM] | IC50 (MCF7) [µM] | IC50 (HepG2) [µM] | IC50 (HeLa) [µM]
1 | C=C(C)[C@@H]1CC[C@]2(C(=O)OC/C=C/CO)CC[C@]3(C)[C@H](CC[C@@H]4[C@@]5(C)CC[C@H](OC(C)=O)[C@@](C)(COC(C)=O)[C@@H]5CC[C@]43C)[C@@H]12 | 5.72 | > 100 | 15.9 | 7.43 | 16.4
2 | C=C(C)[C@@H]1CC[C@]2(C(=O)OC/C=C/CO)CC[C@]3(C)[C@H](CC[C@@H]4[C@@]5(C)CC[C@H](O)[C@@](C)(CO)[C@@H]5CC[C@]43C)[C@@H]12 | 55.7 | 19.1 | 36 | 38 | 44.4
3 | C=C(C)[C@@H]1CC[C@]2(C(=O)NCCN)CC[C@]3(C)[C@H](CC[C@@H]4[C@@]5(C)CC[C@H](O)[C@@](C)(CO)[C@@H]5CC[C@]43C)[C@@H]12 | 4.83 | 8.38 | 2.93 | 9.57 | 8.92
4 | C=C(C)[C@@H]1CC[C@]2(C(=O)NCC(=O)N3CCC[C@H]3C(=O)O)CC[C@]3(C)[C@H](CC[C@@H]4[C@@]5(C)CC[C@H](O)[C@@](C)(CO)[C@@H]5CC[C@]43C)[C@@H]12 | > 100 | > 100 | > 100 | > 100 | > 100
5 | C=C(C)[C@@H]1CC[C@]2(C(=O)NCC(=O)N[C@@H](Cc3c[nH]c4ccccc34)C(=O)OC)CC[C@]3(C)[C@H](CC[C@@H]4[C@@]5(C)CC[C@H](O)[C@@](C)(CO)[C@@H]5CC[C@]43C)[C@@H]12 | > 100 | 44.4 | > 100 | 46.8 | 66.3
6 | C=C(CO)[C@@H]1CC[C@]2(C(=O)OCCC(C)C)CC[C@]3(C)[C@H](CC[C@@H]4[C@@]5(C)CC[C@H](O)[C@@](C)(CO)[C@@H]5CC[C@]43C)[C@@H]12 | 17.9 | 51.2 | 12.5 | 34.6 | 20.9
7 | C=CCN(CC=C)C(=O)[C@]12CC[C@@H](C(=C)C)[C@@H]1[C@H]1CC[C@@H]3[C@@]4(C)CC[C@H](O)[C@@](C)(CO)[C@@H]4CC[C@@]3(C)[C@]1(C)CC2 | 17.2 | 60.4 | 17.7 | 59.8 | 59
8 | C=C(CO)[C@@H]1CC[C@]2(C(=O)N3CCCCC3)CC[C@]3(C)[C@H](CC[C@@H]4[C@@]5(C)CC[C@H](OC(C)=O)[C@@](C)(COC(C)=O)[C@@H]5CC[C@]43C)[C@@H]12 | 53.7 | 64.3 | 22.2 | 11.3 | 11
9 | C=C(CO)[C@@H]1CC[C@]2(C(=O)N3CCOCC3)CC[C@]3(C)[C@H](CC[C@@H]4[C@@]5(C)CC[C@H](OC(C)=O)[C@@](C)(COC(C)=O)[C@@H]5CC[C@]43C)[C@@H]12 | 31.8 | 39.3 | 17.3 | 20.7 | 18.3
10 | C=C(CO)[C@@H]1CC[C@]2(C(=O)OCC3CCCO3)CC[C@]3(C)[C@H](CC[C@@H]4[C@@]5(C)CC[C@H](OC(C)=O)[C@@](C)(COC(C)=O)[C@@H]5CC[C@]43C)[C@@H]12 (some centres undefined) | 12.5 | 41.8 | 33.6 | 18.7 | 17.8
11 | C=C(C)[C@@H]1CC[C@]2(C(=O)NCCNC(=O)CCC(=O)O)CC[C@]3(C)[C@H](CC[C@@H]4[C@@]5(C)CC[C@H](OC(C)=O)[C@@](C)(COC(C)=O)[C@@H]5CC[C@]43C)[C@@H]12 | 59.5 | 82.6 | 51 | 76.1 | 72.9
12 | C=C(C)[C@@H]1CC[C@]2(C(=O)NCC(=O)N[C@@H](C)C(=O)OC)CC[C@]3(C)[C@H](CC[C@@H]4[C@@]5(C)CC[C@H](O)[C@@](C)(CO)[C@@H]5CC[C@]43C)[C@@H]12 | 5.01 | 11.3 | 8.95 | 12.1 | 8.27
13 | C=C(C)[C@@H]1CC[C@]2(C(=O)N3CCC(N4CCCCC4)CC3)CC[C@]3(C)[C@H](CC[C@@H]4[C@@]5(C)CC[C@H](O)[C@@](C)(CO)[C@@H]5CC[C@]43C)[C@@H]12 | 9.67 | 5.71 | 6.78 | 12.6 | 8.42
14 | C=C(C)[C@@H]1CC[C@]2(C(=O)N3CCC(N4CCCCC4)CC3)CC[C@]3(C)[C@H](CC[C@@H]4[C@@]5(C)CC[C@@H]6OC(=O)OC[C@@]6(C)[C@@H]5CC[C@]43C)[C@@H]12 | 20.4 | 8.69 | 17.6 | 10.3 | 20.6
15 | C=C(CO)[C@@H]1CC[C@]2(C(=O)OCCC(C)C)CC[C@]3(C)[C@H](CC[C@@H]4[C@@]5(C)CC[C@H](OC(C)=O)[C@@](C)(COC(C)=O)[C@@H]5CC[C@]43C)[C@@H]12 | 7.8 | 35.9 | 15.1 | 10.7 | 20.8
16 | C=C(CO)[C@@H]1CC[C@]2(C(=O)OC(C)C)CC[C@]3(C)[C@H](CC[C@@H]4[C@@]5(C)CC[C@H](O)[C@@](C)(CO)[C@@H]5CC[C@]43C)[C@@H]12 | 21.2 | 38.6 | 16.6 | 21 | 22.3
17 | C=C(CO)[C@@H]1CC[C@]2(C(=O)OC(C)C)CC[C@]3(C)[C@H](CC[C@@H]4[C@@]5(C)CC[C@H](OC(C)=O)[C@@](C)(COC(C)=O)[C@@H]5CC[C@]43C)[C@@H]12 | 21.5 | 23.7 | 17.2 | 10.7 | 19.5
18 | C=C(C)[C@@H]1CC[C@]2(C(=O)N3CCC(N4CCCCC4)CC3)CC[C@]3(C)[C@H](CC[C@@H]4[C@@]5(C)CC[C@H](OC(C)=O)[C@@](C)(COC(C)=O)[C@@H]5CC[C@]43C)[C@@H]12 | 8.42 | 9.57 | 6.86 | 11.1 | 10.8
19 | C=C(C)[C@@H]1CC[C@]2(C(=O)O)CC[C@]3(C)[C@H](CC[C@@H]4[C@@]5(C)CC[C@H](O)[C@@](C)(COC(=O)N6CCC(N7CCCCC7)CC6)[C@@H]5CC[C@]43C)[C@@H]12 | 9.23 | 7.25 | 9.95 | 18.5 | 12.5
20 | COc1cccc2c1C(=O)c1c(O)c3c(c(O)c1C2=O)C[C@@](O)(C(=O)CO)C[C@@H]3O[C@H]1C[C@H](N)[C@H](O)[C@H](C)O1 [DOXORUBICIN] | 0.13 | 0.14 | 0.19 |  | 0.13
21 | C=C(C)[C@@H]1CC[C@]2(C(=O)N3CCC[C@H]3C(=O)N[C@@H](CCSC)C(=O)OC)CC[C@]3(C)[C@H](CC[C@@H]4[C@@]5(C)CC[C@H](O)[C@@](C)(CO)[C@@H]5CC[C@]43C)[C@@H]12 | 30.1 | 20.7 | 19.8 | 40.5 | 41.3
22 | C=C(C)[C@@H]1CC[C@]2(C(=O)N3CCC[C@H]3C(=O)O)CC[C@]3(C)[C@H](CC[C@@H]4[C@@]5(C)CC[C@H](O)[C@@](C)(CO)[C@@H]5CC[C@]43C)[C@@H]12 | > 100 | 87.3 | > 100 | 72.2 | 95.6
23 | C=C(C)[C@@H]1CC[C@]2(C(=O)N3CCNCC3)CC[C@]3(C)[C@H](CC[C@@H]4[C@@]5(C)CC[C@H](OC(C)=O)[C@@](C)(COC(C)=O)[C@@H]5CC[C@]43C)[C@@H]12 | 18.8 | 13.1 | 4.89 | 17.7 | 18.8
24 | C=C(C)[C@@H]1CC[C@]2(C(=O)N3CCCCC3)CC[C@]3(C)[C@H](CC[C@@H]4[C@@]5(C)CC[C@H](OC(C)=O)[C@@](C)(COC(C)=O)[C@@H]5CC[C@]43C)[C@@H]12 | > 100 | > 100 | > 100 | 66.3 | 69.2
25 | C=C(CO)[C@@H]1CC[C@]2(C(=O)OC(C)(C)C)CC[C@]3(C)[C@H](CC[C@@H]4[C@@]5(C)CC[C@H](O)[C@@](C)(CO)[C@@H]5CC[C@]43C)[C@@H]12 | 42.7 | 84.1 | 16.4 | 22.7 | 30.7
26 | C=C(CO)[C@@H]1CC[C@]2(C(=O)OC(C)(C)C)CC[C@]3(C)[C@H](CC[C@@H]4[C@@]5(C)CC[C@H](OC(C)=O)[C@@](C)(COC(C)=O)[C@@H]5CC[C@]43C)[C@@H]12 | 34.7 | 49.5 | 14.1 | 15.8 | 23.3
27 | C=C(C)[C@@H]1CC[C@]2(C(=O)O)CC[C@]3(C)[C@H](CC[C@@H]4[C@@]5(C)CC[C@H](O)[C@@](C)(CO)[C@@H]5CC[C@]43C)[C@@H]12 | 42 | 18.7 | 46.6 | 41.4 | 46.2
28 | C=C(C)[C@@H]1CC[C@]2(C(=O)NCC(=O)N[C@@H](Cc3c[nH]c4ccccc34)C(=O)O)CC[C@]3(C)[C@H](CC[C@@H]4[C@@]5(C)CC[C@H](O)[C@@](C)(CO)[C@@H]5CC[C@]43C)[C@@H]12 | > 100 | > 100 | > 100 | > 100 | > 100
29 | C=C(C)[C@@H]1CC[C@]2(C(=O)N[C@@H](CCSC)C(=O)N[C@@H](CCSC)C(=O)OC)CC[C@]3(C)[C@H](CC[C@@H]4[C@@]5(C)CC[C@H](O)[C@@](C)(CO)[C@@H]5CC[C@]43C)[C@@H]12 | 26.8 | 20.4 | 66.1 | 23.1 | 44.4
